High-throughput results from PubChem BioAssay.
HKDC1 inhibitor = HKDC1 (human) hexokinase inhibition. AID 493160. recombinant HKDC1, G6PDH/diaphorase resazurin coupled fluorescence. 0.16% of 340,000 active. inhibition, % at 20 µM. Q2TB90;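 active = inhibition above about 35% when tested at 20 µM, limit read from the data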
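Material – in-house recombinant HK5 (HKDC1) enzyme · Quantity – HKDC1 at 5 µg/mL · Buffer or medium – pH 8.0 Tris buffer with 10 mM MgCl2 · Reagent – glucose with 1 mM ATP · Dosing – single 20 µM dose · Times – reaction time 90 min, room temperature, protected from light · Technique – resorufin fluorescence at 613 nm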
PfGluPho inh = PfG6PD (Plasmodium falciparum) enzyme inhibition; 0.78% of 350,000 active; PfGluPho enzyme, NADPH resazurin-diaphorase fluorescence; inhibition, % at 20 µM;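 active = inhibition reaching at least a set limit at 20 µM in the primary screen, cut at about 59% in these data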
APOBEC3G inh = blocks human APOBEC3G single-stranded DNA deamination; Q9HC16; recombinant A3G, ssDNA deamination FAM/TAMRA fluorescence; inhibition, % at 20 µM; 0.28% of 330,000 active; AID 493012;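 active = inhibition of at least 40% at 20 µM, with no more than 30% in the related APOBEC3A deaminase screen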
APOBEC3A inh = inhibitors of human APOBEC3A DNA deaminase; P31941; recombinant A3A, FAM/TAMRA ssDNA deamination fluorescence; inhibition, % at 20 µM; 0.41% of 330,000 active; AID 493011;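 active = at least 40% inhibition at 20 µM here, with at most 30% in a related deaminase screen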
Target sequence (P31941 whole entry, looked up): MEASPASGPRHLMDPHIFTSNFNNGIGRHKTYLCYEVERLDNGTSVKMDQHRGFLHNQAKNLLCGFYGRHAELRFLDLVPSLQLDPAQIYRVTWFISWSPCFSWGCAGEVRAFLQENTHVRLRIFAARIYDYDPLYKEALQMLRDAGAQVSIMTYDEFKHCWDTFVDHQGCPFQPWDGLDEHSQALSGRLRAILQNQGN
hiPSC survival = increases survival of single human iPS cells; hiPSC single-cell survival, ATPlite luminescence; 100% = ROCK inhibitor wells, 0% = DMSO; survival enhancement, % at 20 µM; 0.044% of 360,000 active; AID 602274; in the data active = survival enhancement above about 18%;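 note: cells exposed to compounds for 16 hours before the ATP read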
A3G conf = APOBEC3G (human) deaminase inhibition, confirmed; recombinant A3G ssDNA deaminase, UDG/FAM-TAMRA fluorescence; 72% of 890 active; inhibition, % at 20 µM; shares compounds with APOBEC3G inh;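 active = inhibition reaching a set limit in any replicate at 20 µM, the limit being 80% of the first screen's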
UDG ctr A3G = counter-screen for APOBEC3G inhibitors: E. coli UDG; 710 tested, under 10 active; shares compounds with APOBEC3G inh; AID 504715; inhibition, % at 20 µM; UDG counterscreen, FAM/TAMRA oligo fluorescence;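 active = compounds giving 40% or more inhibition at 20 µM in any one of the three replicates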;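 note: inhibitors lower the FAM signal released by uracil excision and alkaline cleavage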
Target sequence (P12295 whole entry, looked up): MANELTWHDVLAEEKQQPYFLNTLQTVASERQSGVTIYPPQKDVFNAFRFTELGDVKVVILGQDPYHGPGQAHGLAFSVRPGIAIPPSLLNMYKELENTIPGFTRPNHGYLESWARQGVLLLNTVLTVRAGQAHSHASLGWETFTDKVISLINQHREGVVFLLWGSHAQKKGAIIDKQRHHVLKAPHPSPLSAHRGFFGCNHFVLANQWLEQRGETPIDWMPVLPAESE
Large screens that a line does not name were inactive (follow-up assays come after a bar, where shown). Rows were chosen to be rich in hits. Some 1.4% of all compounds tested hit in one or more screens of this group.

CS(=O)(=O)NCCn1ccc2ccccc21	none
NS(=O)(=O)c1cccnc1Nc1ccc(Cl)c(Cl)c1	none
Cc1ccc(-n2nc(C)c(C(=O)N3CCN(C(=O)c4ccco4)CC3)c2-n2cccc2)cc1	none
CCOC(=O)/C(N=Nc1sc(C(=O)OCC)c(C)c1C(=O)OCC)=C(\C)O	none (no result: HKDC1 inhibitor, PfGluPho inh, hiPSC survival)
O=c1[nH]c(-c2ccncc2)nc2ccccc12	APOBEC3G inh 58 | A3G conf 56 | UDG ctr A3G inactive
COc1ccc(NC(=S)c2ccc3ccccc3n2)cc1	APOBEC3G inh 62 | A3G conf 62 | UDG ctr A3G inactive
Cc1c2cnn(CC(=O)Nc3c(F)c(F)cc(F)c3F)c(=O)c2c(C)n1Cc1ccccc1F	APOBEC3G inh 45 | A3G conf 48 | UDG ctr A3G inactive
O=C(Nc1ccc2c(c1)OCO2)c1cc(C2CCCCN2C(=O)c2ccc(Cl)cc2)on1 (stereo not drawn)	none (no result: HKDC1 inhibitor, PfGluPho inh, APOBEC3G inh, APOBEC3A inh)
COC(=O)c1cc(=O)nc(NN=Cc2ccc(OC)cc2)s1	none (no result: HKDC1 inhibitor, PfGluPho inh, APOBEC3G inh, APOBEC3A inh)
O=C(Nc1cccc(S(=O)(=O)Nc2ccccc2F)c1)c1ccco1	none
Cc1ccc(N/N=C2\CCS(=O)(=O)c3sccc32)cc1	APOBEC3G inh 45 | A3G conf inactive | UDG ctr A3G inactive
N#CCCN(C(=S)NC(=O)c1ccco1)c1ccccc1F	none
COc1ccc(-n2sc3ccc(F)cc3c2=O)cc1	PfGluPho inh 112, APOBEC3G inh 67 | A3G conf 81 | UDG ctr A3G inactive
CCc1nc2c(OCC(=O)C(C)(C)C)cccn2c1N(C)C(=O)c1ccc(C)cc1	none (no result: HKDC1 inhibitor, PfGluPho inh, APOBEC3G inh, APOBEC3A inh)
CC(C)C1Nc2ccc(C(=O)NCCCN3CCOCC3)cc2NC1=O (stereo not drawn)	none
COc1ccccc1OCC(=O)Nc1cc(S(=O)(=O)N2CCCCC2)ccc1N1CCCCC1	none
Cc1ccc(C(=O)NNC(=S)NC(=O)COc2ccccc2)cc1	APOBEC3G inh 53 | A3G conf 50 | UDG ctr A3G inactive
COc1cc(OC)c(OC)cc1/C=N/n1c(-c2n[nH]c3c2CCC3)n[nH]c1=S	none
CCCCCc1ccc(-c2ccc(/C=C/C(=O)O)cc2)nc1	APOBEC3G inh 89 | A3G conf inactive
O=C1c2cccnc2C(=O)N1CO	none
O=C(c1ccccc1)c1coc2ccc(O)c(Cl)c12	none
O=C(COc1cccc([N+](=O)[O-])c1)N/N=C/c1ccco1	none
O=C(c1cc(C2CCCCN2S(=O)(=O)c2ccc(F)cc2F)on1)N1CCOCC1 (stereo not drawn)	none (no result: HKDC1 inhibitor, PfGluPho inh, APOBEC3G inh, APOBEC3A inh)
CCc1n[nH]c(=S)n1/N=C/c1c(O)ccc2ccccc12	APOBEC3G inh 52 | A3G conf 75 | UDG ctr A3G inactive
COc1cnc(NS(=O)(=O)c2ccc(N)cc2)nc1	APOBEC3G inh 50 | A3G conf 20 | UDG ctr A3G inactive
CCn1c(-c2csc(C(C)C)c2)n[nH]c1=S	APOBEC3G inh 51 | A3G conf inactive
N#Cc1c(-c2cccnc2)c2c([nH]c1=S)CCCC2	APOBEC3G inh 50 | A3G conf 86 | UDG ctr A3G inactive
Cn1nc(C(C)(C)C)cc1C(=O)N1CCCCC1c1cc(C(=O)NCc2ccc(F)cc2)no1 (stereo not drawn)	none (no result: HKDC1 inhibitor, PfGluPho inh, APOBEC3G inh, APOBEC3A inh)
C=CCOc1c(Br)cc(CNc2ccc(NC(=O)C(C)C)c(OC)c2)cc1OCC	PfGluPho inh 60
CCOc1ccc2nc(NC(=S)N(C)C)sc2c1	APOBEC3G inh 47 | A3G conf 55 | UDG ctr A3G inactive
COc1cccc(/C=N/n2c(-c3cc(C)[nH]n3)n[nH]c2=S)c1OC	APOBEC3G inh 43 | A3G conf 85 | UDG ctr A3G inactive
COC(=O)c1ccccc1NC(=S)NC(=O)COc1ccccc1	none
CN(C)c1ccc(/C=N/NC(=S)NCc2ccco2)cc1	none
CC1=C(C(=O)N2CCOCC2)CC(CC(=O)NC2CCCCC2)C(=O)N1Cc1ccc(F)cc1 (stereo not drawn)	none (no result: HKDC1 inhibitor, APOBEC3G inh, APOBEC3A inh)
O=c1[nH]c(SCc2n[nH]c(=S)n2-c2ccccc2)nc2ccccc12	APOBEC3G inh 60 | A3G conf 86 | UDG ctr A3G inactive
c1ccc(Cc2nc3ccccc3s2)cc1	none (no result: APOBEC3G inh, APOBEC3A inh)
Cc1ccc(NC(=S)c2ccc3ccccc3n2)c(C)c1	APOBEC3G inh 46 | A3G conf 22 | UDG ctr A3G inactive
O=C(CNc1cc(S(=O)(=O)N2CCOCC2)ccc1N1CCOCC1)Nc1cccc(C(F)(F)F)c1	APOBEC3G inh 41 | A3G conf inactive
CCc1cc(-c2n[nH]c(=S)n2CC)cs1	APOBEC3G inh 52 | A3G conf 83 | UDG ctr A3G inactive
O=[N+]([O-])c1cccc(/C=N/n2c(-c3cccnc3)n[nH]c2=S)c1	APOBEC3G inh 69 | A3G conf 74 | UDG ctr A3G inactive
Cc1nc(/N=C(\N)N(C)C)[nH]c(=O)c1C	none
Cc1ccccc1C(=O)NCC(=O)NNC(=S)NC(=O)c1ccccc1C	none
COc1ccc(/C=N/n2c(-c3n[nH]c4c3CCC4)n[nH]c2=S)cc1	APOBEC3G inh 40 | A3G conf 74 | UDG ctr A3G inactive
CC(C)OC(=O)CSc1nnc(-c2ccc(C(C)(C)C)cc2)n1N	APOBEC3G inh 42 | A3G conf inactive
COc1cc2c(cc1NC(=O)C(Cl)Cl)-c1ccc(NC(=O)C(Cl)Cl)cc1C2	none (no result: APOBEC3G inh, APOBEC3A inh)
CCOC(=O)C(C#N)(Cc1ccc2ccccc2n1)Cc1ccc2ccccc2n1	none (no result: APOBEC3G inh, APOBEC3A inh)
CCOC(=O)CSc1ncnc2c1nnn2-c1ccc(F)cc1	none
Cc1cc(C)nc(NS(=O)(=O)c2ccc(N)cc2)n1	none
CC(OC(=O)c1ccccc1C(=O)N(C)c1ccccc1)C(=O)Nc1ccc(C(N)=O)cc1 (stereo not drawn)	none
O=C(O)c1ccc(NC(=O)c2ccccc2NC(=O)c2ccccc2Cl)cc1	none
O=C(CSc1cn[nH]n1)Nc1cccc(C(=O)O)c1	APOBEC3G inh 62 | A3G conf 87 | UDG ctr A3G inactive
Oc1ccc(C(=S)N2CCN(c3cccc(Cl)c3)CC2)cc1	APOBEC3G inh 40 | A3G conf 41 | UDG ctr A3G inactive
O=C(Nc1cccc(F)c1)Nc1ccnn1C1CCN(C(=O)c2cscn2)CC1	none
O=C(CSc1ccc([N+](=O)[O-])cc1)Nc1cccc(S(=O)(=O)Nc2ccccc2F)c1	APOBEC3G inh 44 | A3G conf 23 | UDG ctr A3G inactive
COc1ccc(-c2cn3c(C)c(C(=O)Nc4cccc(C)n4)sc3n2)cc1	PfGluPho inh 62
O=C(Nc1ccc2c(c1)OCCO2)C(c1ccnc2ccccc12)N1CCN(C/C=C/c2ccccc2)CC1 (stereo not drawn)	none (no result: HKDC1 inhibitor, PfGluPho inh, APOBEC3G inh, APOBEC3A inh)
